core dimer inh = HCV core protein dimerization inhibition. TR-FRET GST/Flag-core106 dimerization, 1536-well. inhibition, % at 5 µM. 300,000 tested, 0.33% active;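 active = inhibition above the mean of all tested compounds plus 3 SD, set per screening campaign, cut at about 45% in these data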
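Assay system: tagged HCV core106 pair (GST and Flag); medium: KF-containing HEPES buffer, pH 7.45, DTT, CHAPS, BSA; also added: Eu donor and XL665 acceptor anti-tag antibodies; dosing: 5 µM single dose; timing: compound-protein-antibody incubation 4 h at 22.5 °C; signal: TR-FRET 671 and 617 nm emission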
PP5 inh = inhibitors of human protein phosphatase 5 (PP5). purified PP5c, OMFP substrate fluorescence. inhibition, % at 6.7 µM. 320,000 tested, 0.18% active;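 active = inhibition above the campaign's mean inhibition across all tested compounds plus 3 SD, cut at about 9.5% in these data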
Target sequence (P53041 whole entry, looked up): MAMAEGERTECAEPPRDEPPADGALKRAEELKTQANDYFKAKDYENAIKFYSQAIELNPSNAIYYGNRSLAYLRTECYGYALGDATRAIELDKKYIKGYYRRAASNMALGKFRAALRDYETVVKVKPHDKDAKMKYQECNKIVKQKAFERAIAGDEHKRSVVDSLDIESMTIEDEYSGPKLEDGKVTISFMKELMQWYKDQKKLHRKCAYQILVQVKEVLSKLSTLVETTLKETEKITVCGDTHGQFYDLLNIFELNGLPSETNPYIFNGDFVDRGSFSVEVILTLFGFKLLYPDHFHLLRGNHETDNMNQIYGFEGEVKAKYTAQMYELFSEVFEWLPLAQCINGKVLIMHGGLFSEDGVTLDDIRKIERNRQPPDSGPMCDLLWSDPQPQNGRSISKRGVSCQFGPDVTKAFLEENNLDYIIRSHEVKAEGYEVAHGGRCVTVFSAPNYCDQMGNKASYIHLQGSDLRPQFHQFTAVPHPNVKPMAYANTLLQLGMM
EBNA-1 inh = blocks EBNA-1 binding to DNA; inhibition, % at 14.8 µM; EBNA-1 DNA binding, fluorescence polarization; AID 1950; 300,000 tested, 0.34% active; in the data active = inhibition above about 28%
ZTA counter = counter-screen for EBNA-1 inhibitors: inhibitors of Epstein-Barr virus ZTA | ZTA-DNA binding, fluorescence polarization | inhibition, % at 11 µM | 320,000 tested, 0.15% active; in the data active = inhibition above about 33%
PP1 counter = counter-screen for PP5 inhibitors: inhibitors of human PP1-alpha; purified PP1alpha, OMFP fluorescence; inhibition, % at 6.7 µM; P62136; 320,000 tested, 0.9% active;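 active = inhibition above the mean inhibition of all tested compounds plus 3 SD, computed separately for each screening campaign, cut at about 15% in these data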
PP1 confirm = confirmation of human PP1 phosphatase inhibitors; shares compounds with PP1 counter; purified PP1alpha, OMFP substrate fluorescence; inhibition, % at 6.7 µM; 1,900 tested, 52% active; AID 2358;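 active = mean PP1 inhibition above a set limit taken from the earlier primary screen, cut at about 15% in these data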
PP5 inh counter = inhibits human PP5 phosphatase in PP1 counter-screen. inhibition, % at 6.7 µM. 1,900 tested, 4% active. purified PP5c, OMFP fluorescence. AID 2360. shares compounds with PP1 counter;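 active = mean PP5 inhibition over triplicate wells above about 9.5% taken from the earlier PP1 screen, limit read from the data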
Of the large screens only hits and unclear results are named; the others gave an inactive call (follow-up assays come after a bar, where shown). In the library only some 1.7% were active in any assay of this set; here they are far more common.

O=C(CN1C(=O)NC2(CCCC2)C1=O)OCCOc1cccc(Cl)c1	PP1 counter 18 | PP1 confirm inactive | PP5 inh counter inactive
CCCOc1cccc(C2C(C(=O)c3ccco3)=C(O)C(=O)N2c2nnc(C)s2)c1 (stereo not given)	none
CC1(OC(=O)c2ccco2)C(=O)C=C2C=C(c3ccsc3)OC=C2C1=O (stereo not given)	PP1 counter 18.5 | PP1 confirm inactive | PP5 inh counter inactive
Cc1nnc(SCC(=O)Nc2cccc(S(=O)(=O)NC3=NCCCCC3)c2)n1Cc1ccccc1	none
CCOC(=O)c1cnc2c(C)c(-c3ccccc3)[nH]n2c1=O	PP1 counter 49 | PP1 confirm 34 | PP5 inh counter inactive
COc1ccccc1P(=O)(Cc1ccccc1)c1ccccc1 (stereo not given)	none
COc1ccc(CN2C(=O)c3cccnc3C2Nc2cc(Cl)ccc2OC)cc1 (stereo not given)	PP1 counter 27 | PP1 confirm 26 | PP5 inh counter inactive
CC1Nc2ncnc(N3CCc4ccccc4C3)c2N(Cc2ccc(Br)cc2)C1=O (stereo not given)	PP1 counter 23 | PP1 confirm 19 | PP5 inh counter inactive
CCc1noc(C)c1C(=O)OCC(=O)N(CCOC)c1c(N)n(Cc2ccccc2)c(=O)[nH]c1=O	PP1 counter 22 | PP1 confirm inactive | PP5 inh counter inactive
O=C(CSc1nnc(COc2ccc(Cl)cc2)o1)NC1CC2CCC1C2 (stereo not given)	none
O=C(Cn1c(=O)n(Cc2ccco2)c(=O)c2c3c(sc21)CCCCC3)c1ccccc1	core dimer inh 72, PP1 counter 25 | PP1 confirm 16 | PP5 inh counter inactive
O=C(N/N=C/c1ccc(F)cc1)c1cc(-c2ccco2)nc2ccccc12	core dimer inh 69, PP1 counter 19 | PP1 confirm inactive | PP5 inh counter inactive
COc1cc2c(cc1NC(=O)CSc1nccn1C)oc1ccccc12	none
CC1CC(C)CN(CC(O)COCc2ccccc2F)C1 (stereo not given)	PP1 counter 39 | PP1 confirm inactive | PP5 inh counter inactive
Cc1cc(NC(=O)NC(=O)c2ccccc2)no1	none
Cc1cc(C2=NNC(=NC3CCCCC3)SC2)c(C)n1-c1c(C)n(C)n(-c2ccccc2)c1=O	core dimer inh 65, PP1 counter 19 | PP1 confirm inactive | PP5 inh counter inactive
N#Cc1c(-c2ccccc2)nc(SCC(=O)N(c2ccccc2)c2ccccc2)[nH]c1=O	none
Cc1cc(/C=N/n2cnnc2)c(C)n1-c1ccc(OCc2ccc(Cl)cc2Cl)cc1	PP1 counter 27 | PP1 confirm 42 | PP5 inh counter inactive
CCOc1ccc(CNC(=O)CCn2c(=O)oc3ccccc32)cc1	PP1 counter 23 | PP1 confirm inactive | PP5 inh counter inactive
Cn1cccc1/C=C1\SC(=S)N(NC(=O)c2ccccc2O)C1=O	none
COc1ccc(/C=N/N2C(=O)CSC2=S)cc1	none
COC(=O)C1=C(C)N(Cc2ccccc2)C(=NCc2cccc(C(F)(F)F)c2)N[C@H]1c1cccc(F)c1	PP1 counter 18 | PP1 confirm inactive | PP5 inh counter inactive
C#CCOCCOCCOCCNc1nc(N2CCN(C(=O)[C@H](Cc3cc4ccccc4[nH]3)n3cc([C@@H](N)C(C)CC)nn3)CC2)nc(N2CCN(C(=O)[C@H](Cc3cc4ccccc4[nH]3)n3cc([C@@H](N)Cc4ccc(O)cc4)nn3)CC2)n1 (stereo not given in full)	EBNA-1 inh 46.0, ZTA counter 54.6, PP1 counter 83.8 | PP1 confirm 78.0 | PP5 inh counter inactive
CC1=Nc2nc(N3CCCCC3)c(C#N)c3c4c(nc(c23)N1)N(c1ccc(C(C)C)cc1)C(=O)C4	core dimer inh 46, PP1 counter 20 | PP1 confirm 16 | PP5 inh counter inactive
Cc1cc(C2=NNC(=NC3CC3)SC2)c(C)n1-c1ccccc1F	none
Cc1ccc(-n2nc(C(=O)O)cc2-c2ccccc2Cl)cc1	none
C[C@H](NC(=O)[C@@H]1Cc2ccccc2CN1C(=O)OC(C)(C)C)C(=O)NCC1CCCO1 (stereo not given in full)	none
Cc1ccc(C(CNC(=O)c2ccc(Br)o2)N2CCN(C)CC2)cc1 (stereo not given)	none
C[C@@H]1C[C@H]2[C@@H]3CCC4=CC(=O)C=C[C@]4(C)[C@@]3(Cl)[C@@H](O)C[C@]2(C)[C@@]1(OC(=O)c1ccco1)C(=O)CCl	PP1 counter 23.1 | PP1 confirm 26.6 | PP5 inh counter inactive
C#CCOCCOCCOCCNc1nc(N2CCN(C(=O)C(Cc3cc4ccccc4[nH]3)n3cc(C(N)Cc4ccc(O)cc4)nn3)CC2)nc(N2CCN(C(=O)C(CCC(=O)O)n3cc(C(N)C(C)CC)nn3)CC2)n1 (stereo not given)	none
CCCCC(CC)CN=C(N)NC(N)=NCCCCCCN=C(N)NC(N)=NCC(CC)CCCC (stereo not given)	PP1 counter 46 | PP1 confirm 29 | PP5 inh counter inactive
COc1ccc(N(C(=O)c2snc(C(N)=O)c2N)C(C(=O)NC2CCCC2)c2cccs2)cc1OC (stereo not given)	PP1 counter 18 | PP1 confirm 29 | PP5 inh counter inactive
Cn1ccc2cc3c(cc21)CCN3C(=O)Nc1cccnc1	PP1 counter 35 | PP1 confirm inactive | PP5 inh counter inactive
COCCCNC(=O)c1c[nH]c2ccc(S(=O)(=O)N3CCC4(CC3)OCCO4)cc2c1=O	none
Cc1ccc(-c2nc(NCc3ccco3)c3ccccc3n2)cc1	none
Cc1ccc(C)c(Cn2nnc3c(=O)[nH]c(C4CCN(S(=O)(=O)c5ccc(S(=O)(=O)N(C)C)cc5)CC4)nc32)c1	none
CC(=O)Nc1cccc(-c2nc3ccccc3[nH]2)c1	none
O=c1cc(-c2ccc(C3CCCCC3)cc2)[nH][nH]1	PP1 counter 18 | PP1 confirm inactive | PP5 inh counter inactive
O=C1OC(=O)C2C3CCC(O3)C12 (stereo not given)	PP5 inh 66.7, PP1 counter 74.9 | PP1 confirm 46.2 | PP5 inh counter 51.0
COCCCn1c(=O)c2ccccc2n(CC(=O)N2CCCc3ccccc32)c1=O	none
COc1ncccc1C(=O)N1CCCC(N2CCN(c3cccc(Cl)c3)CC2)C1 (stereo not given)	PP1 counter 49 | PP1 confirm inactive | PP5 inh counter inactive
CC(C)C[C@H](NC(=O)c1nc[nH]c1C(=O)N[C@@H](CC(C)C)C(=O)OCc1ccccc1)C(=O)OCc1ccccc1	none
O=C(Nc1nc2ccsc2c(=O)s1)c1ccc(Cl)cc1	none
CC(C)C[C@H](NC(=O)c1nc[nH]c1C(=O)NC(c1ccccc1)c1ccccc1)C(=O)OCc1ccccc1	PP1 counter 19 | PP1 confirm inactive | PP5 inh counter inactive
CCOC(=O)C1=C(c2ccccc2)N=c2s/c(=C\c3ccco3)c(=O)n2C1c1cccs1 (stereo not given)	core dimer inh 69, PP1 counter 21 | PP1 confirm 19 | PP5 inh counter inactive
O=C(NCCc1ccccc1)C(=O)NCC1OCCCN1S(=O)(=O)c1cccs1 (stereo not given)	none
O=C(O)c1cc(-c2ccc(Cl)cc2)n(-c2ccccc2)n1	PP1 counter 42 | PP1 confirm 43 | PP5 inh counter inactive
Cc1cccc(S(=O)(=O)c2c(N)n(Cc3ccco3)c3nc4ccccc4nc23)c1	none
Cc1ccc(Cn2c(C(C)Nc3nc(-c4ccc(F)cc4)cs3)nc3cc(C(F)(F)F)ccc32)cc1 (stereo not given)	none
CCN(CC)Cc1c(C(=O)N/N=C/c2ccccn2)nnn1-c1nonc1N	none
